Results on two molecules are retold here after ChEMBL document CHEMBL1759852, “A comparative study of proapoptotic potential of cyano analogues of boswellic acid and 11-keto-boswellic acid” (Eur J Med Chem, 2011).

The subject of test [1] is HL-60. The test can be described thus: Induction of apoptosis in human HL60 cells assessed as cell shrinkage and apoptotic body formation at 0.5 uM after 9 hrs by scanning electron microscopy. The test is classed as functional, cell-based. A digest of the protocol:
(§1)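 HL-60 seeded 2 × 10^5/ml in medium with 10% FCS, treated at 0.5 and 2 μM (DMSO stock; vehicle-only controls) for 9 h at 37 °C. Fixed 2.5% glutaraldehyde in 0.1 M phosphate pH 7.2 at 4 °C 1 h, post-fixed 1% OsO4 1 h, acetone-dehydrated, critical-point dried, gold-coated; surface ultrastructure by scanning electron microscopy.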

Test [2] relates to HL-60. The test can be described thus: Induction of apoptosis in human HL60 cells assessed as increase in scattered apoptotic bodies formation at 0.5 uM after 9 hrs using Hoechst 33258 staining by fluorescence microscopy. In kind it is functional, cell-based. Summed up:
(§2)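 HL-60 cells (2 × 10^6/3 ml) treated 9 h, washed twice in PBS, fixed and stained with Hoechst 33258; nuclear morphology and apoptotic bodies examined by inverted fluorescence microscopy.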

Test [3] relates to HL-60. Briefly: Induction of apoptosis in human HL60 cells assessed as apoptotic cells at 2 uM after 9 hrs by scanning electron microscopy. In kind it is functional, cell-based. Summed up:
as §1

In test [4] the test system is HL-60. Briefly: Induction of apoptosis in human HL60 cells assessed as late apoptotic cells at 1 uM after 6 hrs using Annexin-V-FITC/propidium iodide staining by flow cytometry (reference value: 1%). The test is classed as functional. Summed up: (§3)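 HL-60 cells (1 × 10^6/ml) treated 6 h at varied concentrations; camptothecin 4 μM 6 h positive control. AnnexinV-FITC and propidium iodide staining per kit; FL-1 versus FL-2 flow cytometry with quadrant statistics for apoptotic and necrotic populations; representative of three experiments.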

For test [5], the system named is HL-60. The test can be described thus: Induction of apoptosis in human HL60 cells assessed as early apoptotic cells at 2 uM after 6 hrs using Annexin-V-FITC/propidium iodide staining by flow cytometry (reference value: 6%). In kind it is functional. A digest of the protocol: as §3
Test [6] has as its system HL-60. The test can be described thus: Induction of apoptosis in human HL60 cells assessed as early apoptotic cells at 4 uM after 6 hrs using Annexin-V-FITC/propidium iodide staining by flow cytometry (reference value: 6%). In kind it is functional. A digest of the protocol:
as §3

Test [7] relates to HL-60. The test can be described thus: Induction of apoptosis in human HL60 cells assessed as nuclear condensation and blebbing at 0.5 to 2 uM after 9 hrs Hoechst 33258 staining by fluorescence microscopy. The test is classed as functional, cell-based. Summed up: as §2
Test [8] concerns HeLa. Briefly: Cytotoxicity against human HeLa cells after 48 hrs by MTT assay. The test is classed as functional, cell-based. Summed up: (§4)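 HL-60 (2 × 10^4/200 μl) or HeLa (1 × 10^4/200 μl) in RPMI-1640/MEM, 10% FCS, 37 °C, 5% CO2; treated 0.1–50 μM for 48 h, DMSO vehicle <0.2%. MTT added final 3 h; formazan dissolved in DMSO, OD 570 nm (reference 620 nm). IC50 as 50% viability versus untreated control; three experiments, CV <10%.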

Test [9] relates to HL-60. Briefly: Induction of apoptosis in human HL60 cells assessed as late apoptotic cells at 2 uM after 6 hrs using Annexin-V-FITC/propidium iodide staining by flow cytometry (reference value: 1%). In kind it is functional. A digest of the protocol:
as §3

Test [10] relates to HL-60. The test can be described thus: Induction of apoptosis in human HL60 cells assessed as late apoptotic cells at 0.3 uM after 6 hrs using Annexin-V-FITC/propidium iodide staining by flow cytometry (reference value: 1%). The test is classed as functional. Summed up:
as §3

The subject of test [11] is HL-60. Briefly: Induction of apoptosis in human HL60 cells assessed as smoothening of cell surface and blebbing of plasma membrane at 0.5 uM after 9 hrs by scanning electron microscopy. The test is classed as functional, cell-based. A digest of the protocol: as §1
For test [12], the system named is HL-60. Briefly: Cytotoxicity against human HL60 cells after 48 hrs by MTT assay. The test is classed as functional, cell-based. As to conditions: HL-60, 48 h. A digest of the protocol: as §4
In test [13] the test system is HL-60. The test can be described thus: Induction of apoptosis in human HL60 cells assessed as late apoptotic cells at 4 uM after 6 hrs using Annexin-V-FITC/propidium iodide staining by flow cytometry (reference value: 1%). In kind it is functional. Summed up:
as §3

The subject of test [14] is HL-60. Briefly: Induction of apoptosis in human HL60 cells assessed as early apoptotic cells at 0.3 uM after 6 hrs using Annexin-V-FITC/propidium iodide staining by flow cytometry (reference value: 6%). The test is classed as functional. Summed up: as §3
For test [15], the system named is HL-60. The test can be described thus: Induction of apoptosis in human HL60 cells assessed as early apoptotic cells at 1 uM after 6 hrs using Annexin-V-FITC/propidium iodide staining by flow cytometry (reference value: 6%). The test is classed as functional. A digest of the protocol:
as §3

Test [16] has as its system HL-60. Briefly: Cell cycle arrest in human HL60 cells assessed as accumulation at sub-G1 phase at 4 uM after 18 hrs by flow cytometry relative to control. The test is classed as functional. Summed up: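 HL-60 cells at 1 × 10^6/ml exposed 18 h; camptothecin 4 μM for 6 h as positive control. Cells pelleted 160 × g 5 min, PBS-washed, fixed in cold 70% alcohol overnight at −20 °C, RNase (400 μg/ml) digested, PI-stained; flow cytometry, hypo-diploid (<2n DNA) sub-G0/G1 fraction scored as apoptotic.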

Test [17] relates to HL-60. Briefly: Induction of apoptosis in human HL60 cells assessed as loss of cell cytoplasmic volume at 2 uM after 9 hrs by scanning electron microscopy. The test is classed as functional, cell-based. A digest of the protocol:
as §1

In test [18] the test system is HL-60. The test can be described thus: Cell cycle arrest in human HL60 cells assessed as accumulation at sub-G1 phase at 4 uM after 18 hrs by flow cytometry relative to control.
Test [19] concerns HL-60. Briefly: Induction of apoptosis in human HL60 cells assessed as DNA ladder formation at 4 uM after 9 hrs by agarose gel electrophoresis. In kind it is functional, cell-based.

Calls of active or inactive are those of the source. The rule behind the calls is not given here.

In the case of `CCCCOC(=O)[C@@]1(C)C(=O)C(C#N)=C[C@]2(C)[C@H]3CC=C4[C@@H]5[C@@H](C)[C@H](C)CC[C@]5(C)CC[C@@]4(C)[C@]3(C)CC[C@@H]12`, the result in test [1], in test [2], in test [3], in [7], in test [11] and in test [17] was Active. Also, the Activity in test [4] is given as 1%; in [5] it was 11%; in test [6] it was 12%; in test [9], 2%; in test [10], 2%; in test [13] it was 1%. Moreover, the Activity in [14] turned out to be 9%; in [15], 10%; in test [16], 76%. Also, the IC50 worked out at 7.9 µM in [8] and 0.42 µM in test [12].
For the molecule `CC[C@@]1(O)C(=O)OCc2c1cc1n(c2=O)Cc2cc3ccccc3nc2-1` [CAMPTOTHECIN], the Activity amounted to 96% in test [18], 35% in test [6] and 4% in test [13]. The outcome in [19] was Active.
